Several values for one entry are separate records, joined by “and”; a condition that tells them apart may be missing. Equal values may be shown once. Values belong to the molecule of their own block, whether it stands above or below them.
Legend:
Osteoclast-like [1] = test: Percentage of CFU-GEMM inhibition value after 14 days for bone marrow cells treated with compound at IC90; type: functional, Homo sapiens
HL-60 [2] = test: Percentage of mitosis after 8 hr exposure of HL60 cells to the compound at 2.5 nM; type: functional, Homo sapiens
Summary of the method: (§1)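 HL60 cells were exposed to compound for 8 h. Mitotic cells were then counted by fluorescence microscopy after acridine orange and ethidium bromide staining.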

[3] = Therapeutic index (IC90/percentage of CFUGEMM inhibition) value after 14 days for bone marrow cells treated with compound at IC90; type: cell-based; settings: human, 336 h
K562 [4] = test: Concentration required to inhibit cell growth 50% was determined in K562ADR cell lines; type: functional, cell-based; settings: Homo sapiens
Summary of the method: (§2)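 Leukemia cells grown in RPMI 1640 with 10% FCS, penicillin, streptomycin and 2 mM L-glutamine at 37 °C, 5% CO2. Compounds from 20 mM DMSO stocks, final DMSO ≤0.5%. 2 × 10^5 cells in 1 mL were exposed to a range of concentrations for 48 h. Viable cells were counted by trypan blue on a hemocytometer and expressed as percent of control proliferation.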

HL-60 [5] = test: Apoptotic concentration to induce apoptosis in 50% cells was determined in HL60R cell lines; type: functional, cell-based; settings: Homo sapiens
HL-60 [6] = test: Concentration to induce apoptosis in 50% cells was determined in HL60 cells; type: functional, cell-based; settings: Homo sapiens
HL-60 [7] = test: Inhibitory concentration to inhibit cell growth 50% was determined in HL60 cells; type: functional, cell-based; settings: Homo sapiens; summary of the method: as §2
[8] = Concentration required to inhibit cell growth 50% was determined in HL60R cell lines; type: functional, cell-based, Homo sapiens; summary of the method: as §2
HL-60 [9] = test: Percentage of apoptotis inhibition at 0.5 uM concentration was determined in HL60 cells in the presence of Fas-blocking monoclonal antibody; type: functional, Homo sapiens; set-up: scale not given: the % may be the effect or the level left
Summary of the method: (§3)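 HL60 cells (2 × 10^5) were pretreated for 2 h with Fas-blocking MoAb ZB4 or with caspase-9 inhibitor Z-LEHD-fmk (5 µM) before compound was added. Apoptosis was scored at 48 h by acridine orange/ethidium bromide morphology and expressed as percent inhibition.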

[10] = Percentage of apoptotis in HUT78 cells after 48 h of exposure at 2 uM concentration; type: functional, Homo sapiens; settings: in the assay text read “at IC90 concentration” for “at 2 uM concentration”
Summary of the method: (§4)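 HUT78 (Fas-expressing) and HUT78B1 (nonfunctional death-domain-deleted Fas) cells were exposed to compound for 48 h. Apoptosis was scored morphologically by fluorescence microscopy after acridine orange/ethidium bromide staining, based on chromatin condensation and apoptotic bodies.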

HL-60 [11] = test: Percentage of mitosis after 8 hr exposure of HL60 cells to the compound at 1 uM; type: functional, Homo sapiens; summary of the method: as §1
HL-60 [12] = test: Percentage of apoptotis inhibition at 0.5 uM concentration was determined in HL60 cells in the presence of Z-LEHD-fmk inhibitor; type: functional, Homo sapiens; set-up: scale not given: the % may be the effect or the level left; summary of the method: as §3
K562 [13] = test: Concentration to induce apoptosis in 50% cells was determined in K562ADR cell lines; type: functional, cell-based; settings: Homo sapiens
HuT78 [14] = test: Percentage of apoptotis in HUT78B1 cells after 48 h of exposure at 2 uM concentration; type: functional, Homo sapiens; summary of the method: as §4
K562 [15] = test: Concentration to induce apoptosis in 50% cells was determined in K562 cell lines; type: functional, cell-based; settings: Homo sapiens
HL-60 [16] = test: Concentration to induce apoptosis in 50% cells was determined in HL60R cell lines; type: functional, cell-based; settings: Homo sapiens
Osteoclast-like [17] = test: Percentage of CFU-GEMM inhibition after 14 days for bone marrow cells treated with compound at IC90; type: functional, Homo sapiens
HL-60 [18] = test: Percentage of apoptotis inhibition at 0.3 uM concentration was determined in HL60 cells in the presence of Fas-blocking monoclonal antibody; type: functional, Homo sapiens; set-up: scale not given: the % may be the effect or the level left; summary of the method: as §3
HL-60 [19] = test: Percentage of apoptotis inhibition at 0.3 uM concentration was determined in HL60 cells in the presence of Z-LEHD-fmk inhibitor; type: functional, Homo sapiens; set-up: scale not given: the % may be the effect or the level left; summary of the method: as §3
HuT78 [20] = test: Percentage of apoptotis was determined in HUT78 cells after 48 h of exposure at 2 uM concentration; type: functional, Homo sapiens; summary of the method: as §4
[21] = Inhibitory concentration against HL60R cell lines; type: functional, cell-based, Homo sapiens; settings: hl-60; summary of the method: as §2
HL-60 [22] = test: Percentage of apoptotis inhibition at 2 uM concentration was determined in HL60 cells in the presence of Fas-blocking monoclonal antibody; type: functional, Homo sapiens; set-up: scale not given: the % may be the effect or the level left; summary of the method: as §3
HL-60 [23] = test: Percentage of mitosis after 8 hr exposure of HL60 cells at 2 uM; type: functional, Homo sapiens; summary of the method: as §1
HL-60 [24] = test: Percentage of apoptotis inhibition at 2 uM concentration was determined in HL60 cells in the presence of Z-LEHD-fmk inhibitor; type: functional, Homo sapiens; set-up: scale not given: the % may be the effect or the level left; summary of the method: as §3
K562 [25] = test: Inhibitory concentration against K562ADR cell lines; type: functional, cell-based; settings: Homo sapiens; summary of the method: as §2

SMILES: COc1ccc(/C=C\c2cc(OC)c(OC)c(OC)c2)cc1O [COMBRETASTATIN A4]
CFU-GEMM (Osteoclast-like [1]): 37% | Activity (HL-60 [2]): 88% | Ratio [3]: 2.4

SMILES: COc1ccc([C@@H]2C(C)=NO[C@@H]2c2cc(OC)c(OC)c(OC)c2)cc1O
AC50 (HL-60 [6]): 3500 nM | IC50 (HL-60 [7]): 2000 nM

SMILES: COc1ccc(-c2ccccc2-c2cc(OC)c(OC)c(OC)c2)cc1O
AC50 (HL-60 [6]): 30000 nM | IC50 (HL-60 [7]): 20000 nM

SMILES: COc1ccc(-c2ccc(-c3cc(OC)c(OC)c(OC)c3)cc2)cc1O
AC50 (HL-60 [6]): 35000 nM | IC50 (HL-60 [7]): 30000 nM

SMILES: COc1ccc([C@H]2C(S(=O)(=O)c3ccccc3)=NO[C@@H]2c2cc(OC)c(OC)c(OC)c2)cc1O
AC50 (HL-60 [6]): 25000 nM | IC50 (HL-60 [7]): 15000 nM

SMILES: COc1ccc(-c2cc(-c3cc(OC)c(OC)c(OC)c3)on2)cc1O
AC50 (HL-60 [6]): 4000 nM | IC50 (HL-60 [7]): 3000 nM

SMILES: COc1ccc(-c2ncccc2-c2cc(OC)c(OC)c(OC)c2)cc1O
AC50 (HL-60 [6]): 10000 nM | IC50 (HL-60 [7]): 5000 nM

SMILES: COc1ccc(-c2cc(-c3cc(OC)c(OC)c(OC)c3)no2)cc1O
AC50 (HL-60 [6]): 4500 nM | IC50 (HL-60 [7]): 3000 nM

SMILES: COc1ccc([C@@H]2ON=C(C)[C@@H]2c2cc(OC)c(OC)c(OC)c2)cc1O
AC50 (HL-60 [6]): 3500 nM | IC50 (HL-60 [7]): 2000 nM

SMILES: COc1ccc(C2CC(c3cc(OC)c(OC)c(OC)c3)=NO2)cc1O (configuration not stated)
AC50 (HL-60 [6]): 5500 nM | IC50 (HL-60 [7]): 3200 nM

SMILES: COc1ccc(-c2cccc(-c3cc(OC)c(OC)c(OC)c3)c2)cc1O
AC50 (HL-60 [6]): 22000 nM | IC50 (HL-60 [7]): 12000 nM

Second part, led by results:

IC50 (K562 [4]): 500 nM | IC50 (HL-60 [7]): 250 nM
SMILES: COC1=NO[C@H](c2cc(OC)c(OC)c(OC)c2)[C@@H]1c1ccc(OC)c(O)c1
AC50 (HL-60 [5]): 2000 nM | AC50 (HL-60 [6]): 500 nM | IC50 ([8]; hl60r): 750 nM and 200 nM | Activity (HL-60 [9]): 57% | CFU-GEMM (Osteoclast-like [1]): 34% | Activity [10]: 75% | Activity (HL-60 [11]): 15% | Activity (HL-60 [12]): 91.4% | AC50 (K562 [13]): 2000 nM | Activity (HuT78 [14]): 40% | AC50 (K562 [15]): 400 nM | Ratio [3]: 2.6

IC50 (HL-60 [7]): 300 nM
SMILES: COc1ccc(-c2cccnc2-c2cc(OC)c(OC)c(OC)c2)cc1O
AC50 (HL-60 [6]): 600 nM

IC50 (HL-60 [7]): 500 nM
SMILES: COc1ccc(-c2cc(Cl)cnc2-c2cc(OC)c(OC)c(OC)c2)cc1O
AC50 (HL-60 [6]): 800 nM

IC50 (HL-60 [7]): 1500 nM
SMILES: COc1ccc(C2=NOC(c3cc(OC)c(OC)c(OC)c3)C2)cc1O (configuration not stated)
AC50 (HL-60 [6]): 2200 nM

IC50 (K562 [4]): 500 nM | IC50 (HL-60 [7]): 100 nM
SMILES: COC1=NO[C@@H](c2ccc(OC)c(O)c2)[C@H]1c1cc(OC)c(OC)c(OC)c1
AC50 (HL-60 [6]): 300 nM | IC50 ([8]; Homo sapiens, HL60R): 250 nM | IC50 ([8]; hl60r): 250 nM | AC50 (HL-60 [16]): 750 nM | CFU-GEMM (Osteoclast-like [17]): 36% | Activity [10]: 80% | Activity (HL-60 [18]): 25% | Activity (HL-60 [11]): 17% | AC50 (K562 [13]): 2000 nM | Activity (HuT78 [14]): 60% | Activity (HL-60 [19]): 50% | AC50 (K562 [15]): 400 nM | Ratio [3]: 2.5

IC50 [21]: 3000 nM and 1000 nM | IC50 (HL-60 [7]): 900 nM | IC50 (K562 [25]): 2000 nM
SMILES: COc1ccc([C@H]2ON=C(S(=O)(=O)c3ccccc3)[C@@H]2c2cc(OC)c(OC)c(OC)c2)cc1O
Activity (HuT78 [20]): 70% | AC50 (HL-60 [6]): 2000 nM | Activity (HL-60 [22]): 25% | Activity (HL-60 [23]): 18% | Activity (HL-60 [24]): 71.5% | AC50 (HL-60 [16]): 5000 nM | CFU-GEMM (Osteoclast-like [1]): 42% | AC50 (K562 [13]): 8000 nM | Activity (HuT78 [14]): 46% | AC50 (K562 [15]): 2000 nM | Ratio [3]: 2.1
